Laboratory results: ChEMBL document CHEMBL1130234 (J Med Chem, 1997)

Key:
[1] = Partition coefficient (logP); type: physicochemical; details: octanol/water
[2] = system: HaCaT; assay: Antiproliferative (inhibition of cell growth) activity against HaCaT cells (human keratinocyte line); type: functional, cell-based
Summary of the method: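 HaCaT human keratinocytes treated for 48 h. Proliferation assessed by directly counting dispersed cells under a phase-contrast microscope; N = 3, significance versus control at P < 0.01.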

[3] = molecular target: T1, Arachidonate 5-lipoxygenase (Bos taurus, UniProt Q9BEG3); assay: 5-LO inhibitory activity was determined by inhibition of LTB4 biosynthesis in bovine polymorphonuclear leukocytes (PMNL); type: functional, cell-based
T1 sequence (Q9BEG3 whole entry): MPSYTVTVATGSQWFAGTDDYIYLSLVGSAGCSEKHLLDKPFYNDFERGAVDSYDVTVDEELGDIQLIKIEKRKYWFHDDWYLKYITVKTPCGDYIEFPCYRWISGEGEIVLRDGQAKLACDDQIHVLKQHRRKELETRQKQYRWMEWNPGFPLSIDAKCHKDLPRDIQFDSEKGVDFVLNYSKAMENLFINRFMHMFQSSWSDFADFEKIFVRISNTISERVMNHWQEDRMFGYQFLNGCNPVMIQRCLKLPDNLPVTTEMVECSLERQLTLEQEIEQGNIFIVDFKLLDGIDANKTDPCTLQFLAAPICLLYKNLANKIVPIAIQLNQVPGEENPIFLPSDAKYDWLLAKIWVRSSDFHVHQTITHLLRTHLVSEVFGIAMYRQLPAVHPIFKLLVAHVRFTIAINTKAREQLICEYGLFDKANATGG
Summary of the method: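 LTB4 biosynthesis measured in bovine polymorphonuclear leukocytes, with NDGA as the standard inhibitor; N = 3 or more, significance versus control at P < 0.01.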

[4] = Antioxidant potential was assessed from reducing activity against 2,2,di-phenyl-1-picrylhydrazyl.
[5] = system: HaCaT; assay: Cytotoxic activity (2 uM) was measured by the amount of LDH (mU) release in HaCaT cells.; type: functional, Homo sapiens
Summary of the method: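 HaCaT cells exposed to test compound at 2 μM; LDH activity (mU) released into the culture medium measured and compared with vehicle control; N = 3.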

SMILES | logP [1] | IC50 [2] [µM] | IC50 [3] [µM] | kDPPH [4] [M⁻¹ s⁻¹] | LDH [5] [mU]
O=Cc1ccc2c(c1O)C(=O)c1c(O)cccc1C2 | 4.06 | > 5 | 6 | > 100 | –
O=C1c2c(O)cccc2C(C(=O)c2ccccc2)c2cccc(O)c21 | 3.81 | > 5 | – | – | –
CC(C)=CCc1c(C)c(CC=C(C)C)c2c(c1O)C(=O)c1c(O)cc(O)c(CC=C(C)C)c1C2 [HARUNGANOL B] | 8.01 | > 5 | > 30 | 3.1 | –
CC(=O)C1c2cccc(O)c2C(=O)c2c(O)cccc21 | 3.49 | 2.6 | 18 | 17.6 | 317
O=C1c2c(O)cccc2C(Br)c2cccc(O)c21 | 3.94 | > 5 | > 30 | 12.7 | –
O=C1c2c(O)cccc2C(SCc2ccccc2)c2cccc(O)c21 | 4.87 | – | > 30 | > 100 | –
O=C1c2ccccc2Cc2ccc(O)c(O)c21 | 3.19 | 1.9 | 4 | 41.5 | –
O=CC1c2cccc(O)c2C(=O)c2c(O)cccc21 | 2.79 | 1.9 | – | < 2 | 124
CCC(=O)c1ccc2c(c1O)C(=O)c1c(O)cccc1C2 | 4.59 | 3.3 | – | > 100 | –
CC(C)=CCc1c(C)cc(O)c2c1Cc1c(CC=C(C)C)c(O)cc(O)c1C2=O | 6.56 | > 5 | 25 | 8.2 | –
O=C1c2c(O)cccc2C(Cc2ccccc2)(Cc2ccccc2)c2cccc(O)c21 | 4.33 | > 5 | > 30 | < 2 | 167
O=C1C=CC(=O)c2c(O)cccc21 [JUGLONE] | – | 0.8 | 17 | 6.6 | 384
O=C1c2ccccc2Cc2ccccc21 [ANTHRONE] | 3.46 | > 5 | 2 | < 2 | 165
O=C(c1ccccc1O)c1ccccc1O [2,2'-DIHYDROXYBENZPHENONE] | 2.66 | > 5 | > 30 | 2.1 | –
c1ccc2c(c1)Cc1ccccc1C2 | 4.06 | > 5 | > 30 | – | –
O=C1c2c(O)cccc2C(O)c2cccc(O)c21 | 2.91 | > 5 | > 30 | < 2 | –
CCCCc1ccc2c(c1O)C(=O)c1c(O)cccc1C2 | 5.89 | > 5 | > 30 | 6.5 | –
COc1cccc2c1Cc1c(O)cccc1C2=O | 2.6 | > 5 | – | < 2 | 141
CCC1c2cccc(O)c2C(=O)c2c(O)cccc21 | 4.37 | > 5 | > 30 | < 2 | 161

SMILES | logP [1] | IC50 [2] [µM] | IC50 [3] [µM] | kDPPH [4] [M⁻¹ s⁻¹] | LDH [5] [mU]
COc1cccc2c1Cc1c(OC)cccc1C2=O | 3.68 | > 5 | 8 | < 2 | 137
Cc1cc(O)c2c(c1)Cc1cc(O)cc(O)c1C2=O [EMODIN ANTHRONE] | 3.9 | > 5 | – | 21.4 | 114
N#Cc1ccc2c(c1O)C(=O)c1c(O)cccc1C2 | 3.16 | 4.2 | 8 | > 100 | –
COc1cccc2c1C(=O)c1c(O)cccc1C2 | 3.44 | 3.1 | – | 4.6 | 179
O=C1c2c(O)cccc2Cc2cc(CO)cc(O)c21 | 3.37 | 0.7 | 30 | 20.1 | 376
O=C1C=CC(=O)c2c(O)ccc(O)c21 [NAPHTHAZALIN] | 3.7 | 0.7 | – | 41.5 | 247
N=C1c2c(O)cccc2Cc2cccc(O)c21 | 4.72 | 0.5 | > 30 | 2.7 | 137
CC(=O)Oc1cccc2c1C(=O)c1c(cccc1OC(C)=O)C2 | 2.4 | 0.7 | 9 | 3.6 | 314
Nc1cccc2c1Cc1ccccc1C2=O | 2.46 | > 5 | 20 | 15.3 | –
c1ccc2cc3ccccc3cc2c1 | – | > 5 | > 30 | – | 131
O=C1c2cccc(O)c2Cc2cccc(O)c21 | 3.51 | 4.3 | – | 13.5 | 191
Cc1cc(O)c2c(=O)c3c(O)cc(O)c4c5c(O)cc(O)c6c(=O)c7c(O)cc(C)c8c1c2c(c34)c(c78)c65 [HYPERICIN] | 5.02 | 1.7 | > 30 | 3.66 | 159
O=C1c2cccc(O)c2C(=O)c2c(O)cccc21 [DANTHRON] | 4.16 | > 5 | > 30 | < 2 | 170
COc1cccc2c1C(=O)c1c(cccc1OC)C2 | 3.88 | > 5 | > 30 | – | 144
O=C1c2cccc(OCc3ccccc3)c2Cc2c(OCc3ccccc3)cccc21 | 5.73 | > 5 | – | 3.2 | –
O=C1c2c(O)cccc2C(C2c3cccc(O)c3C(=O)c3c(O)cccc32)c2cccc(O)c21 | 5.01 | 0.6 | > 30 | < 1 | 263
COC1c2cccc(O)c2C(=O)c2c(O)cccc21 | 3.96 | 1.1 | > 30 | – | 146
O=C1c2c(O)cccc2C(OCc2ccccc2)c2cccc(O)c21 | 4.25 | 3.8 | > 30 | – | –
Cc1ccc2c(c1O)C(=O)c1c(O)cccc1C2 | 4.99 | 1.5 | > 30 | 17.2 | 126

SMILES | logP [1] | IC50 [2] [µM] | IC50 [3] [µM] | kDPPH [4] [M⁻¹ s⁻¹] | LDH [5] [mU]
O=C1c2c(O)cccc2C([C@@H]2O[C@H](CO)[C@@H](O)[C@H](O)[C@H]2O)c2cc(CO)cc(O)c21 (some centres not stated) [ALOIN] | 1.83 | > 5 | > 30 | < 2 | –
O=C1c2ccccc2Cc2c1ccc(O)c2O | 3.81 | > 5 | 4 | > 100 | 144
COC(=O)c1cc(O)c2c(c1)Cc1cccc(O)c1C2=O | 4.54 | 0.7 | > 30 | > 100 | 340
O=C1c2ccccc2Cc2cccc(O)c21 | 3.99 | > 5 | 13 | 9.6 | 170
Nc1cccc2c1C(=O)c1ccccc1C2 | 2.45 | > 5 | 28 | 50.5 | –
CCSC1c2cccc(O)c2C(=O)c2c(O)cccc21 | 2.97 | – | > 30 | > 100 | –
O=C1c2c(Cl)cccc2Cc2cccc(Cl)c21 | 3.51 | > 5 | 4 | < 2 | –
CC(=O)Oc1cccc2c1C(=O)c1c(O)cccc1C2 | 3.25 | 0.8 | 6 | 16.1 | 243
O=C(O)c1cc(O)c2c(c1)Cc1cccc(O)c1C2=O | 2.96 | > 5 | 3 | > 100 | –
Oc1cccc(O)c1O [PYROGALLOL] | 1.19 | > 5 | 4 | > 100 | –
CN(C)C=C1c2cccc(O)c2C(=O)c2c(O)cccc21 | 3.18 | 2.1 | 21 | 16.2 | –
O=C1c2cccc(O)c2Cc2c(O)cccc21 | 2.17 | > 5 | 4 | < 2 | 144
CCCCC(=O)C1c2cccc(O)c2C(=O)c2c(O)cccc21 | 4.12 | 4.4 | > 30 | 7 | 214
O=C(c1ccccc1)c1cccc2c1C(=O)c1c(O)cccc1C2 | 3.99 | 4.3 | 27 | 39.6 | –
O=C1c2cccc(Cl)c2Cc2c(Cl)cccc21 | 5.05 | 2.1 | – | 3.4 | –
Cc1cc(O)c2c(c1)Cc1cccc(O)c1C2=O | 4.8 | 1.5 | > 30 | 15.3 | 211
O=C1c2c(O)cccc2C(Cc2ccccc2)c2cccc(O)c21 | 4.5 | > 5 | > 30 | < 2 | 135
O=C1c2c(O)cccc2Cc2cccc(O)c21 [ANTHRALIN] | – | – | – | 24.2 | 294
